Measurements from ChEMBL document CHEMBL2417509, “Synthesis and biological evaluation of prodigiosene conjugates of porphyrin, estrone and 4-hydroxytamoxifen” (2013).
Activity calls are given as the source filed them. The calls are words filed in the database; no cut-off is given here.

Tests used:
Format in all cases: functional
[1] = test system: NCI-H522; assay: Cytotoxicity against human NCI-H522 cells after 2 days by sulforhodamine B assay; settings: NCI-H522, 48 h
Summary of the method: (§1)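 NCI60 multi-dose screen, 59 human tumour lines available. Cells exposed to compound across a 5-log mol/L concentration range for 2 days, then fixed and stained with sulphorhodamine B, optical density read. Growth inhibition calculated against time-zero control and untreated cells. GI50 derived from the dose series, average of two replicates.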

[2] = test system: M14; assay: Cytotoxicity against human M14 cells after 2 days by sulforhodamine B assay; settings: M14, 48 h; for CC50: read-out: LC50 (the source's name); summary of the method: as §1
[3] = test system: KM12; assay: Cytotoxicity against human KM12 cells after 2 days by sulforhodamine B assay; settings: KM12, 48 h; summary of the method: as §1
[4] = test system: Malme-3M; assay: Cytotoxicity against human MALME-3M cells after 2 days by sulforhodamine B assay; settings: 48 h; summary of the method: as §1
[5] = test system: MDA-MB-435; assay: Cytotoxicity against human MDA-MB-435 cells after 2 days by sulforhodamine B assay; settings: MDA-MB-435, 48 h; for CC50: read-out: LC50 (the source's name); summary of the method: as §1
[6] = test system: U-251; assay: Cytotoxicity against human U251 cells after 2 days by sulforhodamine B assay; settings: U-251, 48 h
Summary of the method: (§2)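 NCI DTP NCI60 multi-dose screen (59 human tumour lines available). Cells exposed to compound over a 5-log mol/L concentration range for 2 days, then fixed and stained with sulphorhodamine B, with optical density read. Growth inhibition calculated relative to time-zero cells and untreated cells, giving GI50 (half-maximal growth inhibition concentration). Average of two replicates.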

[7] = test system: A549; assay: Cytotoxicity against human A549/ATCC cells after 2 days by sulforhodamine B assay; settings: A549, 48 h; summary of the method: as §1
[8] = test system: BT-549; assay: Cytotoxicity against human BT549 cells after 2 days by sulforhodamine B assay; settings: BT-549, 48 h; summary of the method: as §1
[9] = test system: UACC-257; assay: Cytotoxicity against human UACC257 cells after 2 days by sulforhodamine B assay; settings: UACC-257, 48 h; for CC50: read-out: LC50 (the source's name); summary of the method: as §2
[10] = test system: ACHN; assay: Cytotoxicity against human ACHN cells after 2 days by sulforhodamine B assay; settings: 48 h; summary of the method: as §1
[11] = test system: LOX IMVI; assay: Cytotoxicity against human LOXIMVI cells after 2 days by sulforhodamine B assay; settings: 48 h; summary of the method: as §1
[12] = test system: SK-MEL-5; assay: Cytotoxicity against human SK-MEL-5 cells after 2 days by sulforhodamine B assay; settings: SK-MEL-5, 48 h; summary of the method: as §1
[13] = test system: SW-620; assay: Cytotoxicity against human SW620 cells after 2 days by sulforhodamine B assay; settings: SW-620, 48 h; summary of the method: as §2
[14] = test system: UACC-62; assay: Cytotoxicity against human UACC62 cells after 2 days by sulforhodamine B assay; settings: UACC-62, 48 h; for CC50: read-out: LC50 (the source's name); summary of the method: as §2
[15] = test system: HL-60(TB); assay: Cytotoxicity against human HL-60(TB) cells after 2 days by sulforhodamine B assay; settings: HL-60, 48 h; for CC50: read-out: LC50 (the source's name)
Summary of the method: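 NCI60 multi-dose screen: cells exposed to compound over a 5-log mol/L concentration range for 2 days, then fixed and stained with sulphorhodamine B and optical density read. Growth inhibition calculated relative to time-zero control and untreated cells; GI50 reported as average of two replicates.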

[16] = test system: IGROV-1; assay: Cytotoxicity against human IGROV1 cells after 2 days by sulforhodamine B assay; settings: IGROV-1, 48 h; summary of the method: as §1
[17] = test system: HCT-15; assay: Cytotoxicity against human HCT15 cells after 2 days by sulforhodamine B assay; settings: HCT-15, 48 h; summary of the method: as §1
[18] = test system: T47D; assay: Cytotoxicity against human T47D cells after 2 days by sulforhodamine B assay; settings: 48 h; summary of the method: as §2
[19] = test system: DU-145; assay: Cytotoxicity against human DU145 cells after 2 days by sulforhodamine B assay; settings: DU-145, 48 h; summary of the method: as §1
[20] = test system: SN12C; assay: Cytotoxicity against human SN12C cells after 2 days by sulforhodamine B assay; settings: 48 h; for CC50: read-out: LC50 (the source's name); summary of the method: as §1
[21] = test system: SNB-75; assay: Cytotoxicity against human SNB75 cells after 2 days by sulforhodamine B assay; settings: SNB-75, 48 h; summary of the method: as §2
[22] = test system: MDA-MB-468; assay: Cytotoxicity against human MDA-MB-468 cells after 2 days by sulforhodamine B assay; settings: MDA-MB-468, 48 h; summary of the method: as §1
[23] = test system: HOP-92; assay: Cytotoxicity against human HOP92 cells after 2 days by sulforhodamine B assay; settings: HOP-92, 48 h; for CC50: read-out: LC50 (the source's name); summary of the method: as §1
[24] = test system: HOP-62; assay: Cytotoxicity against human HOP62 cells after 2 days by sulforhodamine B assay; settings: HOP-62, 48 h; for CC50: read-out: LC50 (the source's name); summary of the method: as §1
[25] = test system: PC-3; assay: Cytotoxicity against human PC3 cells after 2 days by sulforhodamine B assay; settings: PC-3, 48 h; summary of the method: as §1
[26] = test system: K562; assay: Cytotoxicity against human K562 cells after 2 days by sulforhodamine B assay; settings: K562, 48 h; summary of the method: as §1
[27] = test system: SF-295; assay: Cytotoxicity against human SF295 cells after 2 days by sulforhodamine B assay; settings: SF-295, 48 h; summary of the method: as §1
[28] = test system: TK-10; assay: Cytotoxicity against human TK10 cells after 2 days by sulforhodamine B assay; settings: TK-10, 48 h; summary of the method: as §2
[29] = test system: NCI-H322M; assay: Cytotoxicity against human NCI-H322M cells after 2 days by sulforhodamine B assay; settings: 48 h; summary of the method: as §1
[30] = test system: OVCAR-4; assay: Cytotoxicity against human OVCAR4 cells after 2 days by sulforhodamine B assay; summary of the method: as §1

## CC/C(=C(/c1ccc(OCCN(C)C)cc1)c1ccc(OC(=O)CCCCCCCCC(=O)C2=C(C)/C(=C/c3[nH]c(-c4ccc[nH]4)cc3OC)N=C2C)cc1)c1ccccc1
[1]
  GI50: 21.4 µM
  LC50: > 100 µM
  TGI: > 100 µM
[2]
  GI50: 2.14 µM
  TGI: 4.47 µM
  CC50: 9.33 µM
[3]
  GI50: 5.25 µM
  LC50: > 100 µM
  TGI: > 100 µM
[4]
  GI50: 40.7 µM
  LC50: > 100 µM
  TGI: > 100 µM
[5]
  GI50: 4.57 µM
  TGI: > 100 µM
  CC50: > 100 µM
[6]
  GI50: 6.61 µM
  LC50: > 100 µM
  TGI: > 100 µM
[7]
  GI50: 4.17 µM
  LC50 (concentration giving 50% net cell kill): > 100 µM
  TGI: > 100 µM
[8]
  GI50: 5.25 µM
  LC50 (concentration killing 50% of cells present at time zero): > 100 µM
  TGI: > 100 µM
[9]
  GI50: 63.1 µM
  TGI: > 100 µM
  CC50: > 100 µM
[10]
  GI50: 7.76 µM
  LC50 (concentration killing 50% of cells): > 100 µM
  TGI: > 100 µM
[11]
  GI50: 2.34 µM
  LC50: 27.5 µM
  TGI: 5.89 µM
[12]
  GI50: 1.62 µM
  LC50 (concentration killing 50% of cells): 6.46 µM
  TGI: 3.24 µM
[13]
  GI50: 3.72 µM
  LC50 (concentration killing 50% of cells): 56.2 µM
  TGI: 14.1 µM
[14]
  GI50: 3.39 µM
  TGI: 18.2 µM
  CC50: > 100 µM
[15]
  GI50: 12.3 µM
  TGI: > 100 µM
  CC50: > 100 µM
[16]
  GI50: 22.9 µM
  LC50: > 100 µM
  TGI: > 100 µM
[17]
  GI50: 5.13 µM
  LC50: > 100 µM
  TGI: 97.7 µM
[18]
  GI50: 3.55 µM
  LC50 (concentration killing 50% of cells): > 100 µM
  TGI: > 100 µM
[19]
  GI50: 8.13 µM
  LC50 (concentration killing 50% of starting cells): > 100 µM
  TGI: > 100 µM
[20]
  GI50: 7.59 µM
  TGI: > 100 µM
  CC50: > 100 µM
[21]
  GI50: 4.17 µM
  LC50 (concentration killing 50% of starting cells): > 100 µM
  TGI: > 100 µM
[22]
  GI50: 3.63 µM
  LC50: > 100 µM
  TGI: > 100 µM
[23]
  GI50: 1.95 µM
  CC50: > 100 µM
[24]
  GI50: 16.9 µM
  TGI: > 100 µM
  CC50: > 100 µM
[25]
  GI50: 5.89 µM
  LC50 (concentration killing 50% of cells): > 100 µM
  TGI: > 100 µM
[26]
  GI50: 4.57 µM
  LC50 (concentration killing 50% of cells): > 100 µM
  TGI: > 100 µM
[27]
  GI50: 10.7 µM
  LC50: > 100 µM
  TGI: 61.7 µM
[28]
  GI50: 20.9 µM
  LC50: > 100 µM
  TGI: > 100 µM
[29]
  GI50: > 100 µM
  LC50 (concentration killing 50% of cells): > 100 µM
  TGI: > 100 µM
[30]
  Activity: inactive
[30]; OVCAR-4, 48 h
  LC50 (concentration killing 50% of cells): > 100 µM
  TGI: > 100 µM

## COc1cc(-c2ccc[nH]2)[nH]c1/C=C1\N=C(C)C(C(=O)CCC(=O)Oc2ccc3c(c2)CC[C@@H]2[C@@H]3CC[C@]3(C)C(=O)CC[C@@H]23)=C1C
[1]
  GI50: 4.68 µM
  LC50: > 100 µM
  TGI: 60.1 µM
[2]
  GI50: 12.4 µM
  TGI: 33.4 µM
  CC50: 91.2 µM
[3]
  GI50: 6.25 µM
  LC50: > 100 µM
  TGI: > 100 µM
[4]
  GI50: 29 µM
  LC50: > 100 µM
  TGI: > 100 µM
[5]
  GI50: 7.68 µM
  TGI: > 100 µM
  CC50: > 100 µM
[6]
  GI50: 3.41 µM
  LC50: > 100 µM
  TGI: > 100 µM
[7]
  GI50: 2.68 µM
  LC50 (concentration giving 50% net cell kill): > 100 µM
  TGI: > 100 µM
[8]
  GI50: 15.6 µM
  LC50 (concentration killing 50% of cells present at time zero): > 100 µM
  TGI: > 100 µM
[9]
  GI50: 97.6 µM
  TGI: > 100 µM
  CC50: > 100 µM
[10]
  GI50: 5.83 µM
  LC50 (concentration killing 50% of cells): > 100 µM
  TGI: > 100 µM
[11]
  GI50: 1.17 µM
  LC50: 21.2 µM
  TGI: 3.56 µM
[12]
  GI50: 3.5 µM
  LC50 (concentration killing 50% of cells): 68.8 µM
  TGI: 19.6 µM
[13]
  GI50: 0.77 µM
  LC50 (concentration killing 50% of cells): > 100 µM
  TGI: > 100 µM
[14]
  GI50: 3.71 µM
  TGI: 17.6 µM
  CC50: 65.1 µM
[15]
  GI50: 55.8 µM
  TGI: > 100 µM
  CC50: > 100 µM
[16]
  GI50: 8.4 µM
  LC50: > 100 µM
  TGI: > 100 µM
[17]
  GI50: 2.6 µM
  LC50: > 100 µM
  TGI: > 100 µM
[18]
  GI50: 15.4 µM
  LC50 (concentration killing 50% of cells): > 100 µM
  TGI: > 100 µM
[19]
  GI50: 1.96 µM
  LC50 (concentration killing 50% of starting cells): > 100 µM
  TGI: > 100 µM
[20]
  GI50: 5.21 µM
  TGI: > 100 µM
  CC50: > 100 µM
[21]
  GI50: 59.1 µM
  LC50 (concentration killing 50% of starting cells): > 100 µM
  TGI: > 100 µM
[22]
  GI50: 17 µM
  LC50: > 100 µM
  TGI: > 100 µM
[23]
  GI50: 2.23 µM
  TGI: 19.4 µM
  CC50: > 100 µM
[24]
  GI50: 18.3 µM
  TGI: 65.9 µM
  CC50: > 100 µM
[25]
  GI50: 7.45 µM
  LC50 (concentration killing 50% of cells): > 100 µM
  TGI: > 100 µM
[26]
  GI50: 4.23 µM
  LC50 (concentration killing 50% of cells): > 100 µM
  TGI: > 100 µM
[27]
  GI50: 21.4 µM
  LC50: > 100 µM
  TGI: 85.4 µM
[28]
  GI50: 27.8 µM
  LC50: > 100 µM
  TGI: > 100 µM
[29]
  GI50: 32.6 µM
  LC50 (concentration killing 50% of cells): > 100 µM
  TGI: > 100 µM
[30]; OVCAR-4, 48 h
  GI50: 20.9 µM
  LC50 (concentration killing 50% of cells): > 100 µM
  TGI: > 100 µM
